Measured values: article PMC11303814 (Nature Communications, 2024)
Substitutions are numbered along the chain they refer to.

Assays:
Format in all cases: cell-based
rP2X7-R125A/Q143A/I214A = biological target: T1, rP2X7-R125A/Q143A/I214A (Rattus norvegicus, UniProt Q64663, I214A/Q143A/R125A); test: TEVC dose response; conditions: read-out: EC50 (apparent affinity), mean ± SD, triplicate
T1 sequence (Q64663 1-595 R125A/Q143A/I214A): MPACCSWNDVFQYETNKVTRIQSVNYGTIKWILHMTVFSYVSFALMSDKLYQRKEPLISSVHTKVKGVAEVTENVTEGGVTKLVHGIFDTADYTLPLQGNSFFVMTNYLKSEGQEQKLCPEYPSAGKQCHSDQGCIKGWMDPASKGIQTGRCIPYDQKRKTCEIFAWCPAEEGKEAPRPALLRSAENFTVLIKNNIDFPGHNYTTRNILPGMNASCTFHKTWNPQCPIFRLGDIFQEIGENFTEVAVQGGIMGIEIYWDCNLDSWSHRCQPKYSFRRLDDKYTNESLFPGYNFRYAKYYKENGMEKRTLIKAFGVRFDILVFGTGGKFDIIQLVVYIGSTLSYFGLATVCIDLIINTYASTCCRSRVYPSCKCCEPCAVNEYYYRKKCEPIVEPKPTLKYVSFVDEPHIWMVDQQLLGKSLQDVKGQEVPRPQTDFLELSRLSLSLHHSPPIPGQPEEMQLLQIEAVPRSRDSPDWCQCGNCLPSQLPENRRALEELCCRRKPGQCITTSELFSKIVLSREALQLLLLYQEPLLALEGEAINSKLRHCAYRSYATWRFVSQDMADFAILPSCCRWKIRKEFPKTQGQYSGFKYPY

rP2X7-R125A = biological target: T2, rP2X7-R125A (Rattus norvegicus, UniProt Q64663, R125A); test: TEVC deactivation time; conditions: after 100 μM ATP or 10 μM BzATP
T2 sequence (Q64663 1-595 R125A): T1 sequence (Q64663 1-595 R125A/Q143A/I214A) with A143Q, A214I
Method in brief: (§1)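 Xenopus oocytes injected with 50 nL of 10 ng/µL mutant rP2X7 mRNA, expressed ~20 h, clamped in pH 7.4 HEPES buffer with 0.1 mM flufenamic acid and EDTA. Currents were evoked by 100 µM ATP or 10 µM BzATP. τ is the time for current to return to 63% of baseline after agonist removal, from a one- or two-phase decay fit. Done in triplicate over first to third applications per oocyte; mean ± SD.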

rP2X7-Q143A = biological target: T3, rP2X7-Q143A (Rattus norvegicus, UniProt Q64663, Q143A); test: TEVC deactivation time; conditions: after 100 μM ATP or 10 μM BzATP
T3 sequence (Q64663 1-595 Q143A): T1 sequence (Q64663 1-595 R125A/Q143A/I214A) with A125R, A214I
Method in brief: as §1

rP2X7-I214G = biological target: T4, rP2X7-I214G (Rattus norvegicus, UniProt Q64663, I214G); test: TEVC deactivation time; conditions: after 100 μM ATP or 10 μM BzATP
T4 sequence (Q64663 1-595 I214G): T1 sequence (Q64663 1-595 R125A/Q143A/I214A) with A125R, A143Q, A214G
Method in brief: as §1

EC50 (rP2X7-R125A/Q143A/I214A) [µM]	deactivation lifetime τ (rP2X7-R125A) [s]	deactivation lifetime τ (rP2X7-Q143A) [s]	deactivation lifetime τ (rP2X7-I214G) [s]	Compound
198 ± 60	18 ± 3.7	7.1 ± 0.6	8.9 ± 2.2	BzATP
203 ± 12	3.5 ± 0.6	1.2 ± 0.1	2.9 ± 0.2	Nc1ncnc2c1ncn2[C@@H]1O[C@H](COP(=O)(O)OP(=O)(O)OP(=O)(O)O)[C@@H](O)[C@H]1O [ATP]
